Assay [1] deals with Serine/threonine-protein kinase Chk2 (Homo sapiens) (UniProt O96017). The assay is described as follows: Inhibition of CHK2 (unknown origin) at 10 uM. Put shortly:
(§1)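 Dundee human kinase selectivity panel (77 kinases); test compound at 1 and 10 μM, percentage kinase inhibition recorded.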

Assay [2] has as its target Glycogen synthase kinase-3 (Sus scrofa, UniProt B2LUN4+I6LNT8). The assay is described as follows: Inhibition of pig GSK-3alpha/beta. Put shortly:
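Native affinity-purified porcine GSK-3 in the radiometric assay: 40 μM GS-1 peptide, 15 μM γ-33P-ATP, pH 7.5 Tris/MgCl2/EGTA/DTT/heparin/BSA buffer, 30 min at 30 °C, P81 filter binding and scintillation counting. IC50 from dose-response curves with triplicate points; top concentration 10 or 100 μM.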

The target of assay [3] is T1, Serine/threonine-protein kinase BRSK2 (Homo sapiens) (UniProt Q8IWQ3).
T1 sequence (whole entry): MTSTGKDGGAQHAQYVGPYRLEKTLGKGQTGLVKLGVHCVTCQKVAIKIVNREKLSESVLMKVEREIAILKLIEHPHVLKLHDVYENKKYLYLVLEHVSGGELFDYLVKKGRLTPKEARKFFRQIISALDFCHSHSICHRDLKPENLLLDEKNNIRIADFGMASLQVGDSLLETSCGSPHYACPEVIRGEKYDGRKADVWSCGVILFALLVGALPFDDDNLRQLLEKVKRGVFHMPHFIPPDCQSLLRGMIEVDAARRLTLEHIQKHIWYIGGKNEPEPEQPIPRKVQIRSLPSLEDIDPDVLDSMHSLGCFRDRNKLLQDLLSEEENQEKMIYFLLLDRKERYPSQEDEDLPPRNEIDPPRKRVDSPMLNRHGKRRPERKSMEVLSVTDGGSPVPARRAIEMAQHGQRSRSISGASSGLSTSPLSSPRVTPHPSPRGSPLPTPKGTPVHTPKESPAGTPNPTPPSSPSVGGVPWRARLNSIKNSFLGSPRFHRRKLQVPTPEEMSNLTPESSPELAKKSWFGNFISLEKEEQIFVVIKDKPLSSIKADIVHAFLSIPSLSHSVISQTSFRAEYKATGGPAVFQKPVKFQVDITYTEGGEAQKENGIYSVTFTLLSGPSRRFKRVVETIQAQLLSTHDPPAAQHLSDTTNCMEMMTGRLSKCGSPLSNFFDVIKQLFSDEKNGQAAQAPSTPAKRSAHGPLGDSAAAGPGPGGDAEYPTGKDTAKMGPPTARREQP
Description: Inhibition of BRSK2 (unknown origin) at 10 uM. In short, it runs like this:
as §1

A further assay deals with Plasmodium falciparum. The assay is described as follows: Antiplasmodial activity against Plasmodium falciparum after 72 hrs by luciferase reporter gene assay. It is filed as functional, organism-based. Conditions: 48 h, in the assay text read “48 hrs” for “72 hrs”. In short, it runs like this:
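NF54:LUC P. falciparum erythrocytic stages (luciferase under hrp2 promoter) at 3% parasitemia, 25% hematocrit; compounds in RPMI-1640 with 1% DMSO, triplicate wells; untreated, DMSO-only and non-luciferase NF54 blank wells. […] Bright-Glo lysis, luminescence read.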

Assay [4] addresses Insulin receptor (Homo sapiens) (UniProt P06213). The assay is described as follows: Inhibition of IR-HIS (unknown origin) at 10 uM. In short, it runs like this: as §1
Assay [5] can be described thus: Inhibition of Leishmania donovani GSK-3.
Assay [6] concerns the target Tyrosine-protein kinase BTK (Homo sapiens) (UniProt Q06187). The assay is described as follows: Inhibition of BTK (unknown origin) at 10 uM. Put shortly:
as §1

Assay [7] addresses T2, Mitogen-activated protein kinase 15 (Homo sapiens) (UniProt Q8TD08).
T2 sequence (whole entry): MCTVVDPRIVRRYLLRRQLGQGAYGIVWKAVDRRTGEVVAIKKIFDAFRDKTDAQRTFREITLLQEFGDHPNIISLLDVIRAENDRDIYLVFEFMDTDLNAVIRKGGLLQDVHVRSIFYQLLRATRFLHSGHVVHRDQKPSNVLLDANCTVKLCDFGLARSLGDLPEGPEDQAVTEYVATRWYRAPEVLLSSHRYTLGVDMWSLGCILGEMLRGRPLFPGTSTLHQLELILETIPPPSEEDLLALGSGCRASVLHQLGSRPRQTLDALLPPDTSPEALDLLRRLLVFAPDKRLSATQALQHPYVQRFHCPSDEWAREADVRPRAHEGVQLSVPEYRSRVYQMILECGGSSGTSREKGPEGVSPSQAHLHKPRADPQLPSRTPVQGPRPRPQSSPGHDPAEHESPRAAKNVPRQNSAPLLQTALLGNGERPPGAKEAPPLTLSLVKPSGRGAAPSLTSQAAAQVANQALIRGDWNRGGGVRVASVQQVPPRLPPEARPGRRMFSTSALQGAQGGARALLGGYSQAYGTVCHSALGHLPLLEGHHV
The assay is described as follows: Inhibition of ERK8 (unknown origin) at 10 uM. Put shortly: as §1

Assay [8] can be described thus: Inhibition of Plasmodium falciparum recombinant His6-tagged GSK-3 expressed in Escherichia coli using GS-1 peptide as substrate after 30 mins by scintillation counting analysis in presence of gamma-33P-ATP. Put shortly: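 His6-tagged recombinant GSK-3 expressed in E. coli (TOP10/pBAD-Thio-TOPO for P. falciparum and T. gondii, arabinose-induced; BL21(DE3)-pRARE2/pET15 for C. parvum, IPTG at 15 °C), Ni-NTA purified. Assayed with 40 μM GS-1 phosphopeptide, 15 μM γ-33P-ATP in pH 7.5 Tris buffer with MgCl2, EGTA, DTT, heparin, BSA; 30 min, 30 °C; P81 paper, phosphoric acid washes, scintillation counting. DMSO controls; dose-response IC50, triplicate points.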

A short description of assay [9]: Inhibition of Trypanosoma brucei GSK-3.

Data on one compound can be found in ChEMBL document CHEMBL2311539, “3,6-Diamino-4-(2-halophenyl)-2-benzoylthieno[2,3-b]pyridine-5-carbonitriles are selective inhibitors of Plasmodium falciparum glycogen synthase kinase-3” (J Med Chem, 2013).

As a reminder, the inhibition is the percentage by which the read-out fell short of the control. Higher therefore signals strong suppression. As a reminder, the IC50 is the concentration needed to halve the response being measured. For orientation: EC50 means the concentration giving half of the maximal effect. Read a low EC50 as an effect from little substance.

Tyrosine-protein kinase BTK (Homo sapiens), sequence (Q06187 whole entry): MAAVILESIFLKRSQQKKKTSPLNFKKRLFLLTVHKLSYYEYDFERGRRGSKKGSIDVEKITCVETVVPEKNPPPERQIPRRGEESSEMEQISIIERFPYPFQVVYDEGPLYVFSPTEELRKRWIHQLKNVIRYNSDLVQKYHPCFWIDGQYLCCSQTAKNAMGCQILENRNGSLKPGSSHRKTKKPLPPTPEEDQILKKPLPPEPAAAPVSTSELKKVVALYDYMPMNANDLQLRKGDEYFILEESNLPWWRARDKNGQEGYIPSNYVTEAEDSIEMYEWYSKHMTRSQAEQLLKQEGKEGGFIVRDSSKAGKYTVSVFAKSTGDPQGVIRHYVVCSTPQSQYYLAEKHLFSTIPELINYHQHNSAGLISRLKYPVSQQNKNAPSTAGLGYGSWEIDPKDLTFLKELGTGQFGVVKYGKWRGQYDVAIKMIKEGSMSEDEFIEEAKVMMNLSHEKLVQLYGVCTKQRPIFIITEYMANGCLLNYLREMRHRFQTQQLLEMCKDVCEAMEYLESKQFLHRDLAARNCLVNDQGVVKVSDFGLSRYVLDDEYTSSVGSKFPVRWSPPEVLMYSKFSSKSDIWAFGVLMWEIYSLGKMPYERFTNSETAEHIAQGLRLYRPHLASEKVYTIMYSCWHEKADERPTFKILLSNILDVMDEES
Serine/threonine-protein kinase Chk2 (Homo sapiens), sequence (O96017 whole entry): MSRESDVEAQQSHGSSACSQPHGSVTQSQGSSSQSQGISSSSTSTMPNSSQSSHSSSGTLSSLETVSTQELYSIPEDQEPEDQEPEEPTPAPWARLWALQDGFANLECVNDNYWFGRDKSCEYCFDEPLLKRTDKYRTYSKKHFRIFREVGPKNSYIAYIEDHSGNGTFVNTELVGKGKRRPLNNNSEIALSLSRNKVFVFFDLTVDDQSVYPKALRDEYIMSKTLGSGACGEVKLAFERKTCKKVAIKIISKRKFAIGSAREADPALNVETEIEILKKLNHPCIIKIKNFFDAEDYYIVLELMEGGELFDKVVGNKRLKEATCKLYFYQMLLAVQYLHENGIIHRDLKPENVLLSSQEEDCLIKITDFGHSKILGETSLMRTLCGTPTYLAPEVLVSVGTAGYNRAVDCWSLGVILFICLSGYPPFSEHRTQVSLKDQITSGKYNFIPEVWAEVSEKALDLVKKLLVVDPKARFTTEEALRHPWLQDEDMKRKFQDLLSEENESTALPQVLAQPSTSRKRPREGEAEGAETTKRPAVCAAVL
Insulin receptor (Homo sapiens), sequence (P06213 28-758 limits assumed): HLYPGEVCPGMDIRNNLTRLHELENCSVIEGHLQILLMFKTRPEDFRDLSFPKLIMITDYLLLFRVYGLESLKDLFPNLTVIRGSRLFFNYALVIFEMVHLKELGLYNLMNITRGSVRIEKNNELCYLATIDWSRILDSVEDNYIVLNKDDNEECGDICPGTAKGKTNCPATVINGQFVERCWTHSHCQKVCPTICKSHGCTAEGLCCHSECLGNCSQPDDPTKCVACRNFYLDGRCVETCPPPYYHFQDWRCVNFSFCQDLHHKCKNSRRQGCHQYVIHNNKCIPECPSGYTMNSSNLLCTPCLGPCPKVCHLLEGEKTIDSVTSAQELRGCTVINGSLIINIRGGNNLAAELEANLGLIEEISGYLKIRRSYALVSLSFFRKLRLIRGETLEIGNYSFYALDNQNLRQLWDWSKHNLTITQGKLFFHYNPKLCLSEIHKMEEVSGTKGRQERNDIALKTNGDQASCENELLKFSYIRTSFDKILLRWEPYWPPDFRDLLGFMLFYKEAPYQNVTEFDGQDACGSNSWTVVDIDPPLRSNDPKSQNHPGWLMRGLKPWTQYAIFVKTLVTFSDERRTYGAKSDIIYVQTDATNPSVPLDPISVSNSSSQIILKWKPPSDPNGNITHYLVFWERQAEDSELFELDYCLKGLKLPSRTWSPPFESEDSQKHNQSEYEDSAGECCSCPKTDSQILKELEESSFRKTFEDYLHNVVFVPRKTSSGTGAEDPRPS
Insulin receptor (Homo sapiens), sequence (P06213 763-1382 limits assumed): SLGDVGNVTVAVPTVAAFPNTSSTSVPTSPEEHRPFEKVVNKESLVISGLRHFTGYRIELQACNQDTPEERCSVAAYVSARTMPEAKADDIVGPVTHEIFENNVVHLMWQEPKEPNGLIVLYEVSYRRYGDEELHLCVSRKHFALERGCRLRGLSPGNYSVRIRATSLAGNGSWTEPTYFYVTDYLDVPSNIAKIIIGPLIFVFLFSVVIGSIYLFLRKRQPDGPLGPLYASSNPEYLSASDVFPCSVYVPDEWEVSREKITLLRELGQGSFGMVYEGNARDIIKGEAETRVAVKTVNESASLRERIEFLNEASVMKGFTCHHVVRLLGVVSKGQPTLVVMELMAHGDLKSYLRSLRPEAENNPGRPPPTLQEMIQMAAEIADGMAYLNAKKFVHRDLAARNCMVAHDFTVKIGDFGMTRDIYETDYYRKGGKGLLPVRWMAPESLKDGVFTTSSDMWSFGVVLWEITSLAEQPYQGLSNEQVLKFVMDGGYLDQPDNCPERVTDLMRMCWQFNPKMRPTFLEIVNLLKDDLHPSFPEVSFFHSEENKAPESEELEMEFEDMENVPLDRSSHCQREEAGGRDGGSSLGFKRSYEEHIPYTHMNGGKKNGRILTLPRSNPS

For the compound `N#Cc1c(N)nc2sc(C(=O)c3cccc(Cl)c3)c(N)c2c1-c1ccccc1Cl`, the inhibition in [1], in assay [3], in assay [4], in [6] and in assay [7] was greater than 50% each time. The IC50 in assay [2] is greater than 10 µM; in assay [5], 72 µM; in assay [8], 0.48 µM; in assay [9], greater than 100 µM. Moreover, a half-maximal effect in the assay with Plasmodium falciparum (EC50) was put at 5.5 µM.
